According to article PMC9186316 (Toxicological Sciences, 2019):
Where two headings read alike, the source gives them in different places.

Key:
[1] = test system: uterus weight response; set-up: species or system rat; details: predicted and in vivo BMDL50 to BMDU50, rats
Outline: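 Generic rat PBK models used for reverse dosimetry of MCF-7 proliferation and YES concentration-response data. In vitro concentrations corrected for unbound fraction (RED in assay medium and rat serum; 10% FBS medium taken as half the 5% FBS fub), then converted to blood concentrations and dose levels. Literature uterotrophic data: absolute uterus weight increase, not body-weight normalised. BMR 50% over control; BMD50 with 95% BMDL50–BMDU50.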

[2] = assay type: in vitro ADME; details: bovine; for recovery: in vitro MCF-7 proliferation assay medium containing 5% FBS; for fraction unbound: in vitro proliferation assay medium with 5% FBS
[3] = Rapid equilibrium dialysis, fraction unbound in rat serum; assay type: in vitro ADME; details: for recovery: rat serum; for fraction unbound: serum
[4] = Generic PBK model evaluation: predicted versus reported Cmax in rat blood; details: oral administration, rats
Outline: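 The generic PBK model predicted parent-compound blood concentration–time curves after single oral dosing in rats, using partition coefficients calculated from log Pow and hepatic clearance from rat liver S9. Doses matched those of the published in vivo kinetic studies. Predicted Cmax was compared with literature blood data, and the difference was expressed as a fold value.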

[5] = Hepatic clearance by substrate depletion in rat liver S9; assay type: in vitro ADME; details: Sprague-Dawley, liver S9, pH 7.4
Outline: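 Rat liver S9 (pooled, male or female Sprague-Dawley, 0.5 mg/ml) was incubated with 3 µM substrate (added from a 100-fold DMSO stock). Sampling ran 0–90 min against cofactor-free controls, with UPLC quantification. CLint came from the linear part of ln(Ccompound/Ccontrol) versus time. Triplicates, 3 independent studies.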

recovery [3] [%]	fraction unbound [3]	Difference in Cmax between the model predictions and the in vivo kinetic data [4] [fold]	Structure (SMILES)	Potency comparison from BMD50 values (Figure 8) [1]	recovery [2] [%]	fraction unbound [2]	microsomal CLint at 3 µM ([5]; female) [µL/min/mg]	microsomal CLint at 3 µM ([5]; male) [µL/min/mg]
			CC(C)(c1ccc(O)cc1)c1ccc(O)cc1 [BPA, bisphenol A]	least potent				
82	0.35 ± 0.07	2.2	O=c1oc2cc(O)ccc2c2oc3cc(O)ccc3c12 [COU, coumestrol]		79	0.69 ± 0.034		
77	0.48 ± 0.08		CC/C(=C(/CC)c1ccc(O)cc1)c1ccc(O)cc1 [DES, Diethylstilbestrol]	most potent	79	0.74 ± 0.02		
			C[C@]12CC[C@@H]3c4ccc(O)cc4CC[C@H]3[C@@H]1CC[C@@H]2O [E2, 17β-estradiol]	most potent				
80	0.46 ± 0.03		C#C[C@]1(O)CC[C@H]2[C@@H]3CCc4cc(O)ccc4[C@H]3CC[C@@]21C [EE2, 17α-ethinylestradiol]	most potent	86	0.72 ± 0.18		
83	0.07 ± 0.02		O=c1c(-c2ccc(O)cc2)coc2cc(O)cc(O)c12 [GEN, genistein]		88	0.8 ± 0.04		

Structure (SMILES)	recovery [3] [%]	fraction unbound [3]	Difference in Cmax between the model predictions and the in vivo kinetic data [4] [fold]	Potency comparison from BMD50 values (Figure 8) [1]	recovery [2] [%]	fraction unbound [2]	microsomal CLint at 3 µM ([5]; female) [µL/min/mg]	microsomal CLint at 3 µM ([5]; male) [µL/min/mg]
COc1ccc(C(c2ccc(OC)cc2)C(Cl)(Cl)Cl)cc1 [MXC, methoxychlor]	76	0.27 ± 0.04			77	0.73 ± 0.29	313 ± 5	448 ± 8
